Source: ChEMBL document CHEMBL1150428, “CYP53A15 of Cochliobolus lunatus, a target for natural antifungal compounds” (J Med Chem, 2008)
≈ marks a conversion by molar mass, not a printed value.

Legend:
Curvularia lunata [1] = experiment: Antifungal activity against Cochliobolus lunatus delta bph at 5 mM assessed as initial growth inhibition time; assay type: functional
Method in brief: (§1)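 Δbph deletion strain of C. lunatus (bph gene replaced by hph, hygromycin-selected) on agar with 5 mM test compound, in triplicate. Plates centrally inoculated with 7 mm mycelial disks from a 48 h culture. Radial growth rate (mm/h) measured; initial growth inhibition time (h) taken as the intercept of the extrapolated linear growth phase at 7 mm.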

Curvularia lunata [2] = experiment: Antifungal activity against Cochliobolus lunatus at 5 mM assessed as initial growth inhibition time; assay type: functional
Method in brief: (§2)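 C. lunatus m118 on agar plates in triplicate, each inhibitor at 5 mM alone or at 5 mM combined with 0.1 mM benzoic acid. Plates centrally inoculated with 7 mm mycelial disks taken from a 48 h solid culture. Radial growth rate (mm/h) from colony diameter over time. Initial growth inhibition time (h) is the time-axis intercept of the linear growth phase extrapolated to 7 mm diameter.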

Curvularia lunata [3] = experiment: Antifungal activity against Cochliobolus lunatus at 5 mM assessed as radial growth rate; assay type: functional; method in brief: as §2
Curvularia lunata [4] = experiment: Antifungal activity against Cochliobolus lunatus delta bph at 5 mM assessed as radial growth rate; assay type: functional; method in brief: as §1
[5] = Inhibition of Cochliobolus lunatus CYP53A15 expressed in Escherichia coli; parameters: species or system Curvularia lunata
Method in brief: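 His-tagged CYP53A15 from E. coli C43(DE3), Ni-NTA purified, reconstituted with rabbit liver NADPH-P450 reductase and DLPC in pH 7.4 phosphate. Reaction started with 1 mM NADPH and benzoate. para-Hydroxybenzoate formation quantified by HPLC of quenched reactions over time. Enzyme at 5 µM, inhibitors at 300 and 600 µM. Kinetic constants from simultaneous progress-curve analysis.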

Curvularia lunata [6] = experiment: Antifungal activity against Cochliobolus lunatus at 0.1 mM assessed as initial growth inhibition time; assay type: functional; method in brief: as §2
Curvularia lunata [7] = experiment: Antifungal activity against Cochliobolus lunatus at 0.1 mM assessed as radial growth rate; assay type: functional; method in brief: as §2
Curvularia lunata [8] = experiment: Antifungal activity against Cochliobolus lunatus; assay type: functional
Method in brief: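 C. lunatus m118 (wild type). MIC, the lowest concentration preventing visible growth after overnight incubation, determined by the Radford method.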

## C/C=C\c1ccc(O)c(OC)c1 [ISOEUGENOL]
Curvularia lunata [1]
  Activity: >1800 h
Curvularia lunata [2]
  Activity: 56 h
Curvularia lunata [3]
  Activity: 0.29 millimeter/hr
Curvularia lunata [4]
  Activity: 0 millimeter/hr
[5]
  Ki: 14.2 µM

## Cc1ccc(C(C)C)c(O)c1 [THYMOL]
[5]
  Ki: 8.2 µM

## C=CCc1ccc(O)c(OC)c1 [EUGENOL]
Curvularia lunata [2]
  Activity: 20 h
Curvularia lunata [3]
  Activity: 0.57 millimeter/hr
[5]
  Ki: 26.2 µM

## COc1cc(C=O)ccc1O [VANILLIN]
Curvularia lunata [2]
  Activity: 12 h
Curvularia lunata [3]
  Activity: 0.55 millimeter/hr
[5]
  Ki: 29.7 µM

## O=C(O)c1ccccc1 [BENZOIC ACID]
Curvularia lunata [1]
  Activity: >1800 h
Curvularia lunata [2]
  Activity: 56 h
Curvularia lunata [3]
  Activity: 0.22 millimeter/hr
Curvularia lunata [6]
  Activity: 12 h
Curvularia lunata [7]
  Activity: 0.55 millimeter/hr
Curvularia lunata [4]
  Activity: 0 millimeter/hr
Curvularia lunata [8]
  MIC: 5 mM (≈ 611 µg/mL)
